Source: ChEMBL document CHEMBL2384903, “Highly efficient biocompatible neuroprotectants with dual activity as antioxidants and P2Y receptor agonists” (J Med Chem, 2013)

Legend:
PC-12 [1] = test: Cytotoxicity against rat PC12 cells assessed as cell viability up to 200 uM after 48 hrs by MTT assay; assay type: cell-based; settings: pc-12, 48 h
Outline: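 PC12 cells were exposed to compounds at various concentrations up to 200 μM for 48 h, and viability was measured by MTT assay.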

P2Y purinoceptor 1 [2] = molecular target: P2Y purinoceptor 1 (Homo sapiens, UniProt P47900); test: Agonist activity at human GFP-tagged P2Y1R transfected in human 1321N1 cells assessed as induction of intracellular calcium mobilization by fluorescence assay; assay type: functional, cell-based
Sequence of P2Y purinoceptor 1 (Homo sapiens, UniProt P47900) (P47900 whole entry): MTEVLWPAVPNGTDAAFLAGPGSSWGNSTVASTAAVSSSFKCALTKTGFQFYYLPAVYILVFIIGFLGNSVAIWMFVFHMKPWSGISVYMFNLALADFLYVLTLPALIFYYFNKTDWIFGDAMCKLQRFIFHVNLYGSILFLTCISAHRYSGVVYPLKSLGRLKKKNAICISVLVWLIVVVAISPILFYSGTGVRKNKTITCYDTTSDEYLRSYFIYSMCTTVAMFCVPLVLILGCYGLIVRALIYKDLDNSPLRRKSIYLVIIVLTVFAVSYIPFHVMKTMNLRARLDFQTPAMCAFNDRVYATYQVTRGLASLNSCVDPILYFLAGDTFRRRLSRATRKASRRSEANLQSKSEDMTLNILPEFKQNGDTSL

PC-12 [3] = test: Antioxidant activity in rat PC12 cells assessed as inhibition of Fe2+-induced ROS production after 1 hr by DCFH-DA staining-based fluorometric analysis; assay type: functional, cell-based; settings: Rattus norvegicus, PC-12, 1 h; read-out: IC50
Outline: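 PC12 cells grown in DMEM, seeded 24 h. Loaded with DCFH-DA (ethanol stock diluted 100-fold in PBS) for 20 min, then probe removed. Nucleotides added at final 0.2–200 μM, and oxidation started with FeSO4 at final 0.16 μM. Fluorescence at 485/530 nm read during 1 h at 37 °C. […] Mean ± SD of two experiments.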

[4] = Antioxidant activity assessed as free radical scavenging activity after 7 mins by ABTS radical cation decolorization assay; assay type: functional
Outline: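 ABTS•+ is made from 7 mM ABTS and 2.45 mM persulfate (final), left in the dark at RT for 12–16 h, then diluted in water pH 7.4 to A734 0.80. It is mixed with compound or Trolox standard (final 0–60 μM), and A734 is read at exactly 7 min. Percent inhibition is plotted against concentration, with solvent blanks. Each run is done at least three times, in triplicate.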

[5] = Antioxidant activity assessed as inhibiton of Fe2+-induced Fenton reaction-mediated hydroxyl radical formation from H2O2 measured for 150 secs by ESR analysis in presence of DMPO; assay type: functional
Outline: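 Spin-trap ESR run at room temperature, final volume 100 μL. 5–500 μM compound is combined with ammonium iron(II) sulfate (1 mM stock) and Tris pH 7.4. After 30 s mixing, DMPO (100 mM stock) and H2O2 (100 mM stock) are added, with final pH 7.2–7.4. Spectrum is recorded 150 s after H2O2 at 9.76 GHz, 6.35 mW. Mean ± SD of three experiments.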

P2Y purinoceptor 11 = molecular target: T1, P2Y purinoceptor 11 (Homo sapiens, UniProt Q96G91); test: Agonist activity at human GFP-tagged P2Y11R transfected in human 1321N1 cells assessed as induction of intracellular calcium mobilization by fluorescence assay; assay type: functional, cell-based
T1 sequence (Q96G91 whole entry): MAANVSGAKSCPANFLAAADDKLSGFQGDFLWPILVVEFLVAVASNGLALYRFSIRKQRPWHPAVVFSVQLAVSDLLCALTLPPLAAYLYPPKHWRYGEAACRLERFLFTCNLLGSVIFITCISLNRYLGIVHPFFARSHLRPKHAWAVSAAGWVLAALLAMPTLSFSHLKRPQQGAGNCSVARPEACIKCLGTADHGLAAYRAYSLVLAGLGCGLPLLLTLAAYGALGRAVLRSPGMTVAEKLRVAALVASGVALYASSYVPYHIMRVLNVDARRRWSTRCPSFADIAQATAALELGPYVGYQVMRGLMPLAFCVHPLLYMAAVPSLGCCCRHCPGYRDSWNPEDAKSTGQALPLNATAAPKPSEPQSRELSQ

[6] = Antioxidant activity assessed as inhibiton of Fe2+-induced Fenton reaction-mediated hydroxyl radical formation from H2O2 relative to trolox; assay type: functional
Outline: (§1)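 Fe(II)-H2O2 hydroxyl radical assay read by ESR with DMPO spin trap. Ammonium iron(II) sulfate (1 mM, stock) was added to 5−500 μM test compound, then 1 mM Tris pH 7.4. After 30 s mixing, DMPO then H2O2 were added. Final pH 7.2−7.4, 100 μL total, room temperature. Spectrum recorded 150 s after H2O2. IC50 given as mean ± SD of three experiments.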

[7] = Antioxidant activity assessed as inhibiton of Fe2+-induced Fenton reaction-mediated hydroxyl radical formation from H2O2 relative to ATP; assay type: functional; outline: as §1
P2Y purinoceptor 1 [8] = molecular target: P2Y purinoceptor 1 (Rattus norvegicus, UniProt P49651); test: Agonist activity at rat brain P2Y1R transfected in HEK293 cells assessed as induction of intracellular calcium mobilization by fluorescence assay; assay type: functional, cell-based
Sequence of P2Y purinoceptor 1 (Rattus norvegicus, UniProt P49651) (P49651 whole entry): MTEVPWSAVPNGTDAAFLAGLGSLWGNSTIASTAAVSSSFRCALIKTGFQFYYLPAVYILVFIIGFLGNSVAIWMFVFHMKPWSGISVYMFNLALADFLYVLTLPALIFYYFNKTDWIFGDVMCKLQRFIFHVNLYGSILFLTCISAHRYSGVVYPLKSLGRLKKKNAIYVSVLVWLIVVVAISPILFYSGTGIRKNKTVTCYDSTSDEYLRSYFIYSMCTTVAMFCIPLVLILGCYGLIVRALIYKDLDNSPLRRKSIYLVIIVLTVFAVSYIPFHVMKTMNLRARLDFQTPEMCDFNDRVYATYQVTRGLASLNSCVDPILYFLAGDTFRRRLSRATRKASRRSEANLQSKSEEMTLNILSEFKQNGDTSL

Homo sapiens = organism: Homo sapiens; test: Selectivity ratio of EC50 for human GFP-tagged P2Y11R to EC50 for human GFP-tagged P2Y1R
Outline: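 1321N1 astrocytoma cells stably expressing human P2Y1-GFP or P2Y11-GFP were loaded with 2 μM fura-2 AM plus 0.02% pluronic acid in HEPES-buffered saline pH 7.4 for 30 min at 37 °C. They were then superfused at 37 °C with graded agonist concentrations. [Ca2+]i was read as the F340/F380 ratio (510 nm emission) in GFP-positive cells, at least 40 cells per point. EC50 came from concentration–response curves, n = 3.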

[9] = Neuroprotective activity in rat primary cortical neurons assessed as decrease in FeSO4-induced oxidative stress measured cell viability after 24 hrs by MTT assay; assay type: functional, cell-based; settings: Cerebral cortex neuron
Outline: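 Cortical neurons came from 1-day-old rat brain, were trypsin-dissociated and plated on polyornithine. They were grown in serum-free DMEM/F12 with B-27, then Ara-C treated for 48 h. Cells were treated with 0.01−5 μM nucleotide before FeSO4 (3 μM final) for 24 h. MTT 1 mg/mL was applied for 2 h at 37 °C, formazan dissolved in DMSO, absorbance read at 550 nm. Viability was expressed relative to vehicle control, mean ± SD of three independent experiments in triplicate.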

[10] = Metabolic stability in human serum assessed as compound remaining at 0.1 mg after 6 hrs by HPLC analysis; assay type: ADME, cell-free; settings: read-out: Stability
Outline: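 0.1 mg compound in water was mixed with human blood serum and RPMI-1640 medium (1:3 serum:medium) and incubated at 37 °C for 0−24 h. Remaining intact nucleotide was quantified from the change in its HPLC peak integration over time.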

| Compound | EC50 (P2Y purinoceptor 1 [2]) [µM] | IC50 (PC-12 [3]) [µM] | IC50 [4] [µM] | IC50 [5] [µM] | EC50 (P2Y purinoceptor 11; read-out: EC50) [µM] | further results |
| --- | --- | --- | --- | --- | --- | --- |
| [BH3-]P(=O)(OC[C@H]1O[C@@H](n2cnc3c(N)ncnc32)[C@H](O)[C@@H]1O)OP(=O)([O-])OP(=O)([O-])OP(=O)([O-])OP(=O)([O-])OC[C@H]1O[C@@H](n2cnc3c(N)ncnc32)[C@H](O)[C@@H]1O.[Na+].[Na+].[Na+].[Na+].[Na+] (stereo not given in full) |  |  |  |  |  | Activity (PC-12 [1]): Non-toxic |
| BP(=O)(OP(=O)(O)OP(=O)(O)OC[C@H]1O[C@@H](n2cnc3c(N)ncnc32)[C@H](O)[C@@H]1O)OP(=O)(O)OP(=O)(O)OC[C@H]1O[C@@H](n2cnc3c(N)ncnc32)[C@H](O)[C@@H]1O | 1.2 | 5 | 61 | 161 |  |  |
| B[P@@](=O)(OC[C@H]1O[C@@H](n2cnc3c(N)nc(Cl)nc32)[C@H](O)[C@@H]1O)OP(=O)(O)C(Cl)(Cl)P(=O)(O)O | 0.15 | 0.18 | 24 | 131 | 1.4 |  |
| Nc1ncnc2c1ncn2[C@@H]1O[C@H](COP(=O)(O)OP(=O)(O)OP(O)(O)=S)[C@@H](O)[C@H]1O |  |  |  |  |  | fold change (FC) [6]: 20; fold change (FC) [7]: 100 |
| [BH3-]P(=O)(OC[C@H]1O[C@@H](n2cnc3c(N)nc(Cl)nc32)[C@H](O)[C@@H]1O)OP(=O)([O-])C(Cl)(Cl)P(=O)([O-])[O-].[Na+].[Na+].[Na+].[Na+] (stereo not given in full) |  |  |  |  |  | Activity (PC-12 [1]): Non-toxic |
| B[P@](=O)(OC[C@H]1O[C@@H](n2cnc3c(N)ncnc32)[C@H](O)[C@@H]1O)OP(=O)(O)O | 13 | 1 | 24 | 41 | 2.9 |  |
| B[P@@](=O)(OC[C@H]1O[C@@H](n2cnc3c(N)nc(Cl)nc32)[C@H](O)[C@@H]1O)OP(=O)(O)OP(=O)(O)O | 0.074 | 1 | 23 | 66 |  | EC50 (P2Y purinoceptor 1 [8]): 0.0045 µM |
| Nc1ncnc2c1ncn2[C@@H]1O[C@H](COP(=O)(O)OP(=O)(O)OP(=O)(O)OP(=O)(O)OP(=O)(O)OC[C@H]2O[C@@H](n3cnc4c(N)ncnc43)[C@H](O)[C@@H]2O)[C@@H](O)[C@H]1O | 0.76 | 29 | > 60 | 75 |  |  |
| BP(=O)(OC[C@H]1O[C@@H](n2cnc3c(N)nc(Cl)nc32)[C@H](O)[C@@H]1O)OP(=O)(O)O (stereo not given in full) |  |  |  |  |  | Activity (PC-12 [1]): Non-toxic |
| B[P@](=O)(OC[C@H]1O[C@@H](n2cnc3c(N)nc(Cl)nc32)[C@H](O)[C@@H]1O)OP(=O)(O)OP(=O)(O)O | 2.5 | 2.6 | 24 | 36 |  |  |
| B[P@](=O)(OC[C@H]1O[C@@H](n2cnc3c(N)nc(Cl)nc32)[C@H](O)[C@@H]1O)OP(=O)(O)O | 0.6 | 0.2 | 39 | 120 | 1 | Ratio EC50 (Homo sapiens): < 530; EC50 [9]: 0.4 µM |
| B[P@@](=O)(OC[C@H]1O[C@@H](n2cnc3c(N)ncnc32)[C@H](O)[C@@H]1O)OP(=O)(O)OP(=O)(O)OP(=O)(O)OP(=O)(O)OC[C@H]1O[C@@H](n2cnc3c(N)ncnc32)[C@H](O)[C@@H]1O | 0.2 | 0.4 | > 60 | 59 |  | EC50 (P2Y purinoceptor 11; 1321-n1): Not Active |
| O=C(O)CN(CCN(CC(=O)O)CC(=O)O)CC(=O)O [EDETIC ACID] |  |  |  | 54 |  |  |
| Cc1c(C)c2c(c(C)c1O)CCC(C)(C(=O)O)O2 (stereo not given) [TROLOX] |  | 20 | 18 |  |  |  |
| Nc1ncnc2c1ncn2[C@@H]1O[C@H](COP(=O)(O)OP(=O)(O)O)[C@@H](O)[C@H]1O [ADENOSINE DIPHOSPHATE] | 0.024 | 21 | 30 | 170 | 1.7 | remaining at 6 h [10]: 32% |
| B[P@](=O)(OC[C@H]1O[C@@H](n2cnc3c(N)ncnc32)[C@H](O)[C@@H]1O)OP(=O)(O)OP(=O)(O)OP(=O)(O)OP(=O)(O)OC[C@H]1O[C@@H](n2cnc3c(N)ncnc32)[C@H](O)[C@@H]1O | 3 | 1.2 | > 60 | 47 |  | EC50 (P2Y purinoceptor 11; 1321-n1): Not Active |
| CSc1nc(N)c2ncn([C@@H]3O[C@H](COP(=O)(O)OP(=O)(O)O)[C@H](O)[C@H]3OC(=O)c3ccccc3)c2n1 |  |  |  |  | 1.5 |  |
| [BH3-][P@@](=O)(OC[C@H]1O[C@@H](n2cnc3c(N)ncnc32)[C@H](O)[C@@H]1O)OP(=O)([O-])[O-].[Na+].[Na+].[Na+] | 0.3 | 1 | 26 | 47 |  | remaining at 6 h [10]: 56%; EC50 (P2Y purinoceptor 11; 1321-n1): Not Active |
| B[P@](=O)(OC[C@H]1O[C@@H](n2cnc3c(N)nc(Cl)nc32)[C@H](O)[C@@H]1O)OP(=O)(O)C(Cl)(Cl)P(=O)(O)O | 0.95 | 0.19 | 27 | 60 | 0.13 |  |
